IC50, inhibition and Activity data for one compound are collected here from ChEMBL document CHEMBL5223168, “Using Imidazo[2,1-b][1,3,4]thiadiazol Skeleton to Design and Synthesize Novel MNK Inhibitors” (ACS Med Chem Lett, 2023).

Molecules are shown by their SMILES. Calls of active or inactive are those of the source. The calls are words filed in the database; no cut-off is given here.

Experiment [1] has as its target MAP kinase-interacting serine/threonine-protein kinase 1 (Homo sapiens, UniProt Q9BUB5). As to the kind of experiment: Inhibition of MNK1 (unknown origin) incubated for 60 mins using CREB as substrate in presence of ATP by LANCE Ultra kinase assay. (In general: Time-resolved FRET reads energy transfer from a long-lived donor to a nearby acceptor.)
The target of another experiment is mTORC1 (Homo sapiens) (UniProt P42345+Q8N122+Q9BVC4). As to the kind of experiment: Inhibition of mTORC1 in human LNCaP C4-2B cells assessed as inhibition of phosphorylation of S6K at Thr389 at 5 uM incubated for 2 hrs by Western blot analysis. In kind it is cell-based. Put shortly: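 C4-2B prostate cancer cells treated with inhibitor; lysates probed by Western blot for p-eIF4E, p-S6K (Thr389), p-rpS6 (Ser240/244) and p-AKT (Ser473).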
mTORC1 (Homo sapiens), sequence (Q8N122 whole entry, looked up, other chains not shown): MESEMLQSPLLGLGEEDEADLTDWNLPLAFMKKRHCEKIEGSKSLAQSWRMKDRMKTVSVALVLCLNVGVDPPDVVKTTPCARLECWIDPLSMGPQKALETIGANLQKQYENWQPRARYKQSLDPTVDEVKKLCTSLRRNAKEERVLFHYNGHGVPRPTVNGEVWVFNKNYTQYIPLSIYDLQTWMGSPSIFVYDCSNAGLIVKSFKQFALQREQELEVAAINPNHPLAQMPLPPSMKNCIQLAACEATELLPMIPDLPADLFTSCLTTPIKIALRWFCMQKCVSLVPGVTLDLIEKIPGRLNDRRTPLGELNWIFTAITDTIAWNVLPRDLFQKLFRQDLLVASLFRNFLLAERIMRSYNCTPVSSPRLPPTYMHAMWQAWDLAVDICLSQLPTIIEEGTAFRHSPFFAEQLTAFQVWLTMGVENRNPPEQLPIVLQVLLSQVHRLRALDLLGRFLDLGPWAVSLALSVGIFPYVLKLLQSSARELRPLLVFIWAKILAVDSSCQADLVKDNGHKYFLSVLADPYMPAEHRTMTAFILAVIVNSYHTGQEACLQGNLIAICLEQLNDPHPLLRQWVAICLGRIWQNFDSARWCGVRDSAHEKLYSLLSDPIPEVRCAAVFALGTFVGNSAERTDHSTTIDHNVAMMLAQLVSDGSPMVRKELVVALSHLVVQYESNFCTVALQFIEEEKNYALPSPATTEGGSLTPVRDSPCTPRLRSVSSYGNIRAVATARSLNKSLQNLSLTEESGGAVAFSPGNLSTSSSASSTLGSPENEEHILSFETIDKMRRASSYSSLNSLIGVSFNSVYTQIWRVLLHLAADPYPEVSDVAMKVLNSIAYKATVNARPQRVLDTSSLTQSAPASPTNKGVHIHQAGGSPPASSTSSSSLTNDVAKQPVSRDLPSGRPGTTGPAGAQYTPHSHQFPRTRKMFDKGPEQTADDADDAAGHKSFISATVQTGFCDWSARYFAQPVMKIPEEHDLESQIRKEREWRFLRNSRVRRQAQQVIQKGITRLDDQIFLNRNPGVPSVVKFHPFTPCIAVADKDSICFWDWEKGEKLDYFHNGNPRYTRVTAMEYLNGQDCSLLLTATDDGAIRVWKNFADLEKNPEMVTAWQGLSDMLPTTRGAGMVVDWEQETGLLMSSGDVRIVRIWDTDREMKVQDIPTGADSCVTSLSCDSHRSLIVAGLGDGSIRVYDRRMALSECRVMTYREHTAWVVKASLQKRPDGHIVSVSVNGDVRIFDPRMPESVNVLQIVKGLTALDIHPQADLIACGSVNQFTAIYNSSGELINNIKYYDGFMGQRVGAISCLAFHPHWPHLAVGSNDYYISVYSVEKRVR
mTORC1 (Homo sapiens), sequence (Q9BVC4 whole entry, looked up, other chains not shown): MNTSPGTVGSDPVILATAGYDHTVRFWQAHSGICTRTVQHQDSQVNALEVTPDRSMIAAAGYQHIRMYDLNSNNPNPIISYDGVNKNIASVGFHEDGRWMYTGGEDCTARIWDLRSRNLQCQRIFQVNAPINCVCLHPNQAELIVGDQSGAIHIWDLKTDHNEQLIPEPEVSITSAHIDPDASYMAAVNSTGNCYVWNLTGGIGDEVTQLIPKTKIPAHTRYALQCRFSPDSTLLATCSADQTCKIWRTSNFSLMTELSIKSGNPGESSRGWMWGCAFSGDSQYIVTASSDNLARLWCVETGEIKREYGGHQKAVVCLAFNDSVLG
On the technique in general: A western blot detects proteins with antibodies after separation by electrophoresis.

For experiment [2], the target named is MAP kinase-interacting serine/threonine-protein kinase 2 (Homo sapiens, UniProt Q9HBH9). As to the kind of experiment: Inhibition of MNK2 (unknown origin) at 3 uM in presence of ATP by kinase assay. Put shortly: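 Single-point kinase profiling: inhibitor tested at 3 μM against a panel of 60 kinases from different families, activity presented as heatmap.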
MAP kinase-interacting serine/threonine-protein kinase 2, sequence (Q9HBH9 whole entry, looked up): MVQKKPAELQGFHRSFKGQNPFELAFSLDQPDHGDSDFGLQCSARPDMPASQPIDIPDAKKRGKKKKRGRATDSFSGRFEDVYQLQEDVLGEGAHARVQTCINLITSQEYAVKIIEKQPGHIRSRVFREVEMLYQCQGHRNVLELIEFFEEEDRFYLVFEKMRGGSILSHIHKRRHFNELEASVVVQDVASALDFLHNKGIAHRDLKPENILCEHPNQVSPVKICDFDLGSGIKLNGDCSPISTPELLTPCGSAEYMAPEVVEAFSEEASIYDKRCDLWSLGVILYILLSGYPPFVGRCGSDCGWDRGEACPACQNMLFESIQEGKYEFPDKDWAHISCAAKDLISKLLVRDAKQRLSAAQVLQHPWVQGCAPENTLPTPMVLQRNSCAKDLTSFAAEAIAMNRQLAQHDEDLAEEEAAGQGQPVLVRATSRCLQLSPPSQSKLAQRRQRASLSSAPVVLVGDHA

Experiment [3] addresses Eukaryotic translation initiation factor 4E (Homo sapiens) (UniProt P06730). The experiment is described as follows: Inhibition of eIF4E phosphorylation in human MDA-MB-231 cells at 5 uM and measured upto 96 hrs by Western blot analysis. In kind it is cell-based. Put shortly:
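Cells maintained with compound at 5 μM for up to 6 days for cell counts; eIF4E phosphorylation followed by immunoblot for up to 96 h.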

The test system of experiment [4] is A549. The experiment is described as follows: Inhibition of colony formation in human A549 cells at 1 to 5 uM measured after 10 days by crystal violet staining based clonogenic assay. In kind it is functional, cell-based. Conditions: dose 1-5 µM, time 10.0 day. In outline:
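Clonogenic assay over 10 days; cells treated with DMSO vehicle or compound at indicated concentrations, plates scanned and colonies quantified from three independent experiments.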

Another experiment deals with MDA-MB-231. The experiment is described as follows: Induction of cell cycle arrest in human MDA-MB-231 cells assessed as decrease in cyclin D3 level at 5 uM incubated for 24 hrs by Western blot analysis. In kind it is functional, cell-based. In outline:
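A549 and MDA-MB-231 cells treated 24 h with 5 μM; lysates resolved by SDS-PAGE and immunoblotted for cyclin B1, cyclin D3 and MMP-3.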

In experiment [5] the test system is A549. The experiment is described as follows: Induction of cell cycle arrest in human A549 cells assessed as accumulation of cells at G2/M phase at 5 uM incubated for 20 hrs by propidium iodide staining based flow cytometry (Rvb=15.5%). In kind it is functional. On the technique in general: In flow cytometry, cells or beads pass a laser one at a time.
Experiment [6] has as its system MAP kinase-interacting kinase MNK1/2 (Homo sapiens). The experiment is described as follows: Inhibition of MNK in human A549 cells assessed as inhibition of eIF4E phosphorylation at 3 uM incubated for 2 hrs by Western blot analysis.
The test system is the same in experiment [7]. As to the kind of experiment: Inhibition of MNK in human MDA-MB-231 cells assessed as inhibition of eIF4E phosphorylation at 3 uM incubated for 2 hrs by Western blot analysis.

The IC50 is the concentration needed to halve the response being measured. What is called inhibition is the share of the control response that was lost under treatment.

Eukaryotic translation initiation factor 4E (Homo sapiens), sequence (P06730 whole entry): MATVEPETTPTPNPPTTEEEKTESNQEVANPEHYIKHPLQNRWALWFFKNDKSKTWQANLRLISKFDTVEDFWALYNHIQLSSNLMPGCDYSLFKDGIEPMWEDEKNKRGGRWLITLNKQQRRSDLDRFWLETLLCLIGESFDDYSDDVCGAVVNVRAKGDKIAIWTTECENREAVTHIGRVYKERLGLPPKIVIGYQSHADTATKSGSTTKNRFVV
MAP kinase-interacting serine/threonine-protein kinase 1, sequence (Q9BUB5 whole entry): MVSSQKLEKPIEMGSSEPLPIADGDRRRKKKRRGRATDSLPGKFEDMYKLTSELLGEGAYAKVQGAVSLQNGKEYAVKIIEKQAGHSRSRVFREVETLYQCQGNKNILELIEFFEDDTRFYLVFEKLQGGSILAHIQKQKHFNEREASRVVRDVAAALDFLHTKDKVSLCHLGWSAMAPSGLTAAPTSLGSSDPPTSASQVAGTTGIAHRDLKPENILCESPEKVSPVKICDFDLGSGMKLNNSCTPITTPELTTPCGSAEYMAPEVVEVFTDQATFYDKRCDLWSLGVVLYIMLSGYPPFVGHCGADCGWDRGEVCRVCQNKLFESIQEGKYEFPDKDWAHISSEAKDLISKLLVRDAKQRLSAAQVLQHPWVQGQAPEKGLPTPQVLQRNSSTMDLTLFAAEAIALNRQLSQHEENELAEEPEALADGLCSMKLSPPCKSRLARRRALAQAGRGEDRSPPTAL

Turning to `CN1CCN(C(=O)c2ccc(-c3nn4c(-c5ccc(C#N)cc5)cnc4s3)cc2)CC1`, the IC50 in experiment [1] was 11.5 nM. Further, the inhibition result at mTORC1 (Homo sapiens) was “inactive”. The inhibition is 100% in experiment [2] and “Dose-Dependent Effect” with A549 [4]. Further, the inhibition result in experiment [3], in experiment [6] and in experiment [7] was “Active” each time. In the experiment with MDA-MB-231, the outcome was Active. The Activity with A549 [5] is 3.3%.
